For assay [1], the target named is Apolipoprotein A-I (Homo sapiens) (UniProt P02647). Briefly: Increase in APOA1-mediated cholesterol in human THP1 cells at 25 uM relative to control. Type of assay: cell-based. The settings on record: THP-1. An outline of the steps:
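Macrophages loaded 24 h in RPMI with 5% LPDS, 1 μCi ml⁻¹ ³H-cholesterol and 50 μg ml⁻¹ acLDL, ± 25 μM inhibitor. Equilibrated 24 h in 0.2% fatty-acid-free BSA ± inhibitor, then 4 h ± APOA1 20 μg ml⁻¹. Efflux = medium ³H as % of total, per mg protein; mouse lines normalized to untreated aP2+/+.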

Assay [2] concerns Mus musculus. The experiment in a line: Effect on glucose level in 5-week old apoE -/- C57BL/6J mouse fed on western diet and 15 mg/kg/day, po drug simultaneously in 5-11 week early intervention study. Type of assay: functional. An outline of the steps:
(§1)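 Male Apoe−/− mice on western diet (21% fat, 0.21% cholesterol) from 4–5 weeks of age. Oral gavage for 6 weeks from age 5 or 12 weeks; vehicle 10% 1-methyl-2-pyrrolidone, 5% cremophor EL with ethanol in water. Blood taken after 6 h fast before and after treatment. Glucose by meter; insulin by ELISA; lipids and glycerol colorimetric.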

Assay [3] in a line: Reduction of IL6 expression mouse aP2-/-R macrophage cells (re-expression of aP2) relative to control. The format is functional, cell-based. Summed up:
(§2)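 Mouse aP2⁺/⁺ and aP2-reconstituted aP2⁻/⁻ macrophage lines were grown in RPMI with FBS or 5% LPDS, with inhibitor in DMSO or vehicle. Mcp-1, Il1β, Il6 and Tnf mRNA were measured by SYBR Green qRT-PCR (annealing at 58 °C, 50 cycles), normalized to 18s rRNA and then to untreated cells. Mean ± s.e.m.; at least triplicate.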

The test system of assay [4] is Macrophage. Briefly: Reduction in total cholesterol ester content in mouse aP2+/+ macrophage cells at 25 uM relative to control. The format is functional, cell-based.
The test system of assay [5] is Mus musculus. The experiment in a line: Effect on body weight in 5-week old apoE-/- C57BL/6J mouse fed on western diet and administered with 15 mg/kg/day, po drug at 12 week in 12-18 week late intervention study. Type of assay: functional.
Assay [6] deals with Mus musculus. The experiment in a line: Attenuation of fatty infiltration of liver in ob/ob mouse at 40 mg/kg/day, po. The format is functional, organism-based. Summed up: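 Male ob/ob mice given daily oral gavage for 6 weeks starting at 8 weeks of age. Liver sections stained with haematoxylin and eosin; n = 6 per group.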
Assay [7] in a line: Reduction of IL1-beta expressed in mouse aP2-/-R macrophage cells (re-expression of aP2) relative to control. The format is functional, cell-based. An outline of the steps: as §2
In assay [8] the test system is Mus musculus. The experiment in a line: Effect on insulin level in 5-week old apoE-/- C57BL/6J mouse fed on western diet and 15 mg/kg/day, po drug simultaneously in 5-11 week early intervention study. The format is functional. An outline of the steps: as §1
A short description of assay [9]: Reduction of IL6 expression mouse aP2+/+ macrophage cells relative to control. The format is functional, cell-based. An outline of the steps: as §2
The test system of assay [10] is Mus musculus. Briefly: Increase in insulin-stimulated AKT serine 473 phosphorylation in ob/ob mouse liver at 40 mg/kg/day, po relative to control. The format is functional, organism-based. Summed up: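 Male ob/ob mice got 40 mg kg⁻¹ d⁻¹ by oral gavage or vehicle. After a 6 h fast under tribromoethanol anaesthesia, portal-vein insulin (2 IU kg⁻¹) or PBS was given. Liver was removed 3 min later, lysed and western-blotted for IRβ pTyr1162/1163 and AKT pSer473 against total IRβ and AKT, then quantified.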

Calls of active or inactive are those of the source. No cut-off for these calls is given here.

Chain of Apolipoprotein A-I (Homo sapiens) (P02647 whole entry): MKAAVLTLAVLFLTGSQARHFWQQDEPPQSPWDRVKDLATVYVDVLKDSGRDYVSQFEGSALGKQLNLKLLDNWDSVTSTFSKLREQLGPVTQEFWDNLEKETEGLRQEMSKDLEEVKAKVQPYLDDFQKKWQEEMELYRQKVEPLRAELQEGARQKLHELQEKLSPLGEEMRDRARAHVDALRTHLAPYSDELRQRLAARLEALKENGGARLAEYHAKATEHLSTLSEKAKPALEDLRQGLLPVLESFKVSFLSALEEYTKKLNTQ

Regarding `CCc1c(-c2ccccc2)c(-c2ccccc2)nn1-c1ccccc1-c1cccc(OCC(=O)O)c1`, the outcome in [1], in assay [3], in assay [4], in [6], in [7] and in assay [9] was Active. The outcome in assay [10] was Active. Also, the Activity in assay [2] amounted to 133.2 mg/dL; in assay [5], 37 g; in assay [8], 0.5 ng/mL.

For the origin of these results see ChEMBL document CHEMBL1142233, “Treatment of diabetes and atherosclerosis by inhibiting fatty-acid-binding protein aP2” (2007).
